Source: PubChem BioAssay (several laboratories)
CAL PDZ FP-1 = inhibitors of human CAL PDZ peptide binding; inhibition, % at 20 µM; purified CAL PDZ, TMR-peptide fluorescence polarization, 1 h; Q9HD26; 330,000 tested, 0.02% active;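 active = highest replicate inhibition of at least 40%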;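 also: plate controls were DMSO neutral control wells for no effect and unlabeled competitor peptide control wells for full effect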
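material = purified tagged CAL PDZ domain construct (CerCALP) | compound dosing = 20 µM, one dose | times = 1 h at RT | measured by = fluorescence polarization from S- and P-plane intensities, G-factor corrected | read-out = inhibition from polarization loss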
Arr AP2 block = inhibitors of human beta-arrestin and AP2 interaction | 340,000 tested, 0.31% active | inhibition, % at 10 µM | FITC-arrestin peptide / GST-AP2 beads, flow cytometry; AP2 beta2 appendage carries R879A mutation;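 active = inhibition above a set limit, near 3 SD of compounds lacking own fluorescence, cut at about 54% in these data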;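 also: plate controls were DMSO wells for no effect and 5 µM unlabelled arrestin peptide for full effect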
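System: GST-AP2 R879A bound to glutathione beads, E. coli-expressed. Also added: 50 nM FITC-arrestin peptide. Schedule: compound with beads 12 min RT, then probe 1 h RT. Signal: bead flow cytometry, FITC channel. Read-out basis: percent response.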
Tn7 DDE FP = disrupts Tn7 cyclic peptide binding to fibrin D-Dimer-E complex. FP displacement of FITC-Tn7 peptide from fibrin DD(E); 0% = median of compound wells per plate. inhibition, % at 8.3 µM. 370,000 tested, 0.13% active;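 active = inhibition above the mean of compounds falling within the control limits plus 3 SD of them, cut at about 14% in these data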;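 also: 0% = plate median of compound wells and 100% = 10 µM Aha-Tn7 peptide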
Target sequence (P02675 whole entry, looked up): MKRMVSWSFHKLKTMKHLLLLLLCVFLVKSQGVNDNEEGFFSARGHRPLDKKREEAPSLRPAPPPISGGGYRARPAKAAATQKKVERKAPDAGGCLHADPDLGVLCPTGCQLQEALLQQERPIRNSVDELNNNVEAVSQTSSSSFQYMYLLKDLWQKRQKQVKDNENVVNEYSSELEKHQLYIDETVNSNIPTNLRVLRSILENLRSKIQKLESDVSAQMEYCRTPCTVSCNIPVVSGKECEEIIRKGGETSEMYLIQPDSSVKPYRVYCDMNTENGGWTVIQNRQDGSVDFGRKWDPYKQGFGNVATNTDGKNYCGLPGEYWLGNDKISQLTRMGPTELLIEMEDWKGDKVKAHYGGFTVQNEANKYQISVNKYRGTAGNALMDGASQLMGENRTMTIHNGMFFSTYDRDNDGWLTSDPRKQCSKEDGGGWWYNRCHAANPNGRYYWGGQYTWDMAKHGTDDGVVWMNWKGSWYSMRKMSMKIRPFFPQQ
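Assay system: human fibrin DD(E) protein / Input: 2 µM fibrin DD(E) / Benchmarks: high control of 10 µM Aha-Tn7 peptide / Measured by: fluorescence polarization of the labelled Tn7 tracer / Medium: Tris buffer with calcium and detergent, pH 7.8 / Timing: 10 min compound pre-incubation, 3 h probe incubation at room temperature / Repeats: one replicate per compound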
Tn6 DDE FP = DD(E)-Tn6 binding inhibition, primary FP screen. P02675. Fibrin DD(E) TRITC-Tn6 fluorescence polarization displacement. inhibition, % at 8.3 µM. 370,000 tested, 0.21% active;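 active = inhibition above a per-campaign cutoff: mean of compounds within control limits plus 3 SD, cut at about 15% in these data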;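 also: 0% = median of all compound wells on the plate and 100% = blocking peptide control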
CAL PDZ FP-2 = blocks peptide binding to the human CAL PDZ domain | Q9HD26 | 300,000 tested, 0.92% active | AID 602252 | inhibition, % at 24.9 µM | purified CAL PDZ, TMR-peptide fluorescence polarization, 1 h;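 active = mean inhibition of at least 30% with at least half of replicates also reaching 30%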;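 also: 0% = DMSO neutral control and 100% = excess unlabeled competitor peptide PRC23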
Starred values were filed as active, the others as inactive. An excerpt weighted towards active compounds, which were near 1.4% of everything screened.

COCCn1cnc2c(c1=O)c1nc3ccccc3nc1n2/N=C/c1cccc(OC)c1 was read as CAL PDZ FP-1 -3, Arr AP2 block -21, Tn7 DDE FP 5, Tn6 DDE FP -2 and CAL PDZ FP-2 34*.
For COc1ccc2c(c1)CNC2CS(=O)(=O)NC1CCCC1 (stereo not given) the results were Tn7 DDE FP 0 and Tn6 DDE FP 1.
CCC/C=N/NC(=O)c1cccc(Br)c1 was read as CAL PDZ FP-1 -1, Arr AP2 block 18, Tn7 DDE FP 4, Tn6 DDE FP -2 and CAL PDZ FP-2 86*.
COC(=O)[C@]12C[C@H](CC(=O)NCc3cccs3)C(=O)N(Cc3ccc(Cl)cc3Cl)C1=C[C@H](C1CCCC1)O[C@@H]2C was read as Tn7 DDE FP 6 and Tn6 DDE FP -3.
CCN(CC)CCN1C(=O)C(=O)/C(=C(/O)c2c(C)[nH]c(C(=O)OC)c2C)C1c1cccnc1 (stereo not given) was read as CAL PDZ FP-1 1, Arr AP2 block 29, Tn7 DDE FP -4, Tn6 DDE FP 5 and CAL PDZ FP-2 44*.
O=C(NC(=S)Nc1ccc(S(=O)(=O)Nc2nccs2)cc1)c1ccc(F)cc1 was read as CAL PDZ FP-1 -2, Arr AP2 block 3, Tn7 DDE FP 2, Tn6 DDE FP -6 and CAL PDZ FP-2 54*.
CCOc1ccc(NC(=O)CCNC(=O)c2ccco2)cc1 was read as CAL PDZ FP-1 1, Arr AP2 block 21, Tn7 DDE FP -11, Tn6 DDE FP 6 and CAL PDZ FP-2 57*.
`COc1ccc2c(c1OC)c(=O)n1c3ccc(OC(C)C(=O)NCCCN4CCOCC4)cc3c3ccnc2c31` (stereo not given) gave CAL PDZ FP-1 2, Arr AP2 block -4 and CAL PDZ FP-2 3.
Screening COc1ccc(CN2C(=O)c3cccnc3C2=O)cc1S(=O)(=O)N(C)c1cccc(C)c1 returned CAL PDZ FP-1 0, Arr AP2 block -6, Tn7 DDE FP -2, Tn6 DDE FP 2 and CAL PDZ FP-2 47*.
`S=C1NC[C@H](Cc2ccccc2)N1CC1CCN(CCCC2CCCCC2)CC1` gave Tn7 DDE FP 0 and Tn6 DDE FP 2.
O=C(NC1CCCCN(Cc2ccc(Cl)cc2)C1=O)c1c(F)cccc1F (stereo not given) was read as Tn7 DDE FP -3 and Tn6 DDE FP -3.
Screening CC1CCN(C2(O)C(=O)Nc3ccc(Cl)cc32)CC1 (stereo not given) returned CAL PDZ FP-1 0, Arr AP2 block 5, Tn7 DDE FP 5, Tn6 DDE FP -12 and CAL PDZ FP-2 1.
COc1ccccc1-n1c(=S)[nH]c2c(sc(=S)n2-c2ccccc2C)c1=O was read as CAL PDZ FP-1 1, Arr AP2 block -7, Tn7 DDE FP 3, Tn6 DDE FP 3 and CAL PDZ FP-2 75*.
For CC(=O)Nc1ccc(S(=O)(=O)NCCC(=O)Nc2cc(C)ccn2)cc1 the results were CAL PDZ FP-1 -1, Arr AP2 block 27, Tn7 DDE FP 4, Tn6 DDE FP 4 and CAL PDZ FP-2 30*.
`Cc1cc(C)nc(SCC(=O)Nc2ccc(S(=O)(=O)Nc3nccs3)cc2)n1` gave CAL PDZ FP-1 -2, Arr AP2 block 9, Tn7 DDE FP -2, Tn6 DDE FP 4 and CAL PDZ FP-2 -1.
Screening CC(=O)N1CCN(C(=S)c2ccc(Cl)cc2)CC1 returned CAL PDZ FP-1 0, Arr AP2 block -4, Tn7 DDE FP -2, Tn6 DDE FP 1 and CAL PDZ FP-2 43*.
For CC1CCCC(NC(=O)CCNC(=O)c2ccc(Cl)cc2)C1C (stereo not given) the results were CAL PDZ FP-1 -3, Arr AP2 block -3, Tn7 DDE FP -4, Tn6 DDE FP 0 and CAL PDZ FP-2 -4.
For CCN(c1ccccc1)S(=O)(=O)c1cc(CN2C(=O)c3cccnc3C2=O)ccc1OC the results were CAL PDZ FP-1 -1, Arr AP2 block -5, Tn7 DDE FP -2, Tn6 DDE FP 3 and CAL PDZ FP-2 -8.
For CCN(CC)CCNS(=O)(=O)c1ccc(Cl)cc1 the results were CAL PDZ FP-1 -2, Arr AP2 block 6, Tn7 DDE FP 4, Tn6 DDE FP 4 and CAL PDZ FP-2 0.
For COC(=O)c1cc(-c2cc3ccccc3s2)c(=O)n2c1CCC2 the results were Tn7 DDE FP -4 and Tn6 DDE FP 7.
CCCCN1CCS(=O)(=O)N(Cc2cn(Cc3ccccc3Br)nn2)C(C(=O)OC)C1 (stereo not given) was read as Tn7 DDE FP 9 and Tn6 DDE FP 6.
Screening CCCCCCCCN1C(=O)[C@@H](CC(=O)NCCCOCCCC)C[C@@]2(C(=O)OC)C1=C[C@H](C(C)(C)C)O[C@@H]2C returned Tn7 DDE FP 5 and Tn6 DDE FP 5.
